Results reported in publication PMC10139733 (Journal of drug delivery science and technology, 2023).
Structures can show the parent of a compound that is named as a salt.

What was measured:
[1] = Screening solubility of sorafenib in oils, surfactants and cosolvents; assay type: physicochemical; settings: 37 °C, thermodynamic from solid
Caco-2 cells monolayer = test: In vitro transport across the Caco-2 cells monolayer; assay type: in vitro ADME; settings: 80 μg/mL equivalent drug, up to 240 min
Outline: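 Caco-2 cells in RPMI with 10% FBS and 1% penicillin/streptomycin (37 °C, 5% CO2) seeded at 10 × 10⁴ cells/insert on Geltrex-coated 0.3 μm polycarbonate inserts, fed every 2 days for 21 days. Only monolayers with TEER > 300 Ω·cm² were used. Test compound was dispersed in medium and applied apically. Basolateral samples at 30–240 min were replaced with warm medium. Three inserts per time point; HPLC.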

solubility at 24 h ([1]; capmul MCM (oil), oil or lipid): 5160 ± 800 µg/mL
solubility at 24 h ([1]; captex 355 (oil), oil or lipid): 42.8 ± 7.6 µg/mL
solubility at 24 h ([1]; carpyol 90 (oil), oil or lipid): 279 ± 6.5 µg/mL
solubility at 24 h ([1]; corn oil, oil or lipid): 53 ± 13.7 µg/mL
solubility at 24 h ([1]; ethanol (cosolvent), organic solvent or mixture): 5800 ± 800 µg/mL
solubility at 24 h ([1]; isopropyl myristate (oil), oil or lipid): 37.9 ± 7.2 µg/mL
solubility at 24 h ([1]; labrafil M 1944 CS (oil), oil or lipid): 350 ± 50 µg/mL
solubility at 24 h ([1]; labrafil M 2125 CS (oil), oil or lipid): 279 ± 44.9 µg/mL
solubility at 24 h ([1]; lauroglycol (oil), oil or lipid): 298 ± 184 µg/mL
solubility at 24 h ([1]; mineral oil, oil or lipid): 47.6 ± 25.2 µg/mL
solubility at 24 h ([1]; olive oil, oil or lipid): 35 ± 0.6 µg/mL
solubility at 24 h ([1]; peceol (oil), oil or lipid): 900 ± 500 µg/mL
solubility at 24 h ([1]; soybean oil, oil or lipid): 64 ± 49.3 µg/mL
solubility at 24 h ([1]; triacetin (oil), oil or lipid): 113 ± 62.5 µg/mL
Penetration of sorafenib across the monolayer, apical to basolateral (Caco-2 cells monolayer): absolutely no penetration
Structure (SMILES): CNC(=O)c1cc(Oc2ccc(NC(=O)Nc3ccc(Cl)c(C(F)(F)F)c3)cc2)ccn1 [sorafenib, Sorafenib tosylate]
